Activity calls are given as the source filed them. The rule behind the calls is not given here.
Tests used:
Human alphaherpesvirus 1 = assay: Antiviral activity against Herpes simplex virus 1 HF infected in human Hep2 cells assessed as inhibition of virus-induced cytopathogenicity measured at 4 days post-virus infection by Microtest 2 plate based microscopic analysis; assay type: functional, organism-based; conditions: HEp-2
Outline: (§1)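 Cells pregrown in microplates in BME (double vitamins/amino acids, 5% FBS). Medium replaced with compound-containing medium plus virus giving 32 CCID50 per well. Seven concentrations, half-log steps from cytotoxic to noncytotoxic, in triplicate. Cell, virus and cytotoxicity controls run alongside. Incubated 37 °C; cpe reduction judged microscopically at 4 days. Virus rating (VR) derived from cpe inhibition and cytotoxicity.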

Human alphaherpesvirus 3 = assay: Antiviral activity against Varicella zoster virus Ellen infected in human WI-38 cells assessed as inhibition of virus-induced cytopathogenicity measured at 7 days post-virus infection by […] microscopic analysis; assay type: functional, organism-based
Outline: (§2)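 Diploid human embryonic lung fibroblasts, 7-day-old monolayers in tubes, MEM plus 2% fetal bovine serum. Compound added in fresh medium (triplicate), then ~32 CCID50 virus per culture. Incubated 37 °C; medium replaced with fresh drug-containing medium at 48 h and again 48 h later. Cytotoxicity, virus and cell controls included. Cpe scored microscopically at day 7; virus rating (VR) calculated from cpe inhibition and drug cytotoxicity.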

Cytomegalovirus = assay: Antiviral activity against Cytomegalovirus AD 169 infected in human WI-38 cells assessed as inhibition of virus-induced cytopathogenicity measured at 7 days post-virus infection by […] microscopic analysis; assay type: functional, organism-based; outline: as §2
Human adenovirus 2 = assay: Antiviral activity against Human adenovirus 2 Adenoid-6 infected in human KB cells assessed as inhibition of virus-induced cytopathogenicity measured at 4 days post-virus infection by Microtest 2 plate based microscopic analysis; assay type: functional, organism-based; outline: as §1
[1] = tested on: Respiratory syncytial virus; assay: Antiviral activity against Respiratory syncytial virus Long infected in human Hep2 cells assessed as inhibition of virus-induced cytopathogenicity measured at 4 days post-virus infection by Microtest 2 plate based microscopic analysis; assay type: functional, organism-based; conditions: HEp-2; outline: as §1
Human rhinovirus 1A = assay: Antiviral activity against Human rhinovirus 1A 2060 infected in human KB cells assessed as inhibition of virus-induced cytopathogenicity measured at 4 days post-virus infection by Microtest 2 plate based microscopic analysis; assay type: functional, organism-based
Outline: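 Rhinovirus in KB cells under BME with 5% fetal bovine serum, challenged at 32 CCID50 per well alongside compound. Seven half-log concentrations spanning cytotoxic to noncytotoxic, triplicate. Cell, virus and drug-cytotoxicity controls included. Plates sealed, held at 33 °C. Cpe reduction examined microscopically after 4 days; virus rating (VR) computed from cpe inhibition and cytotoxicity.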

[2] = Virus rating for antiviral activity against Herpes simplex virus 1 HF infected in human Hep2 cells assessed as inhibition of virus-induced cytopathic effect taking into account cytotoxicity against human Hep2 cells

| SMILES | inhibition (Human alphaherpesvirus 1) | inhibition (Human alphaherpesvirus 3) | inhibition (Cytomegalovirus) | inhibition (Human adenovirus 2) | inhibition [1] | inhibition (Human rhinovirus 1A) | virus rating [2] |
| --- | --- | --- | --- | --- | --- | --- | --- |
| CSc1nc(N)c2nnn([C@H]3O[C@H](CO)[C@@H](O)[C@@H]3O)c2n1 | inactive | inactive | inactive | inactive | inactive | inactive |  |
| NNc1nc(N)c2ncn([C@H]3O[C@H](CO)[C@@H](O)[C@@H]3O)c2n1 | inactive | inactive | inactive | inactive | inactive | inactive |  |
| Nc1ncnc2c1nnn2[C@H]1O[C@H](CO)[C@@H](O)[C@@H]1O |  |  |  |  |  |  | 1 |
| COc1nc(N)c2nnn([C@H]3O[C@H](CO)[C@@H](O)[C@@H]3O)c2n1 | inactive | inactive | inactive | inactive | inactive | inactive |  |
| [N-]=[N+]=Nc1nc(N)c2nnn([C@H]3O[C@H](CO)[C@@H](O)[C@@H]3O)c2n1 | inactive | inactive | inactive | inactive | inactive | inactive |  |
| COc1nc(N)c2ncn([C@H]3O[C@H](CO)[C@@H](O)[C@@H]3O)c2n1 | inactive | inactive | inactive | inactive | inactive | inactive |  |
| Nc1ncnc2c1ncn2[C@H]1O[C@H](CO)[C@@H](O)[C@@H]1O |  |  |  |  |  |  | 0.6 |
| CSc1nc(N)c2ncn([C@H]3O[C@H](CO)[C@@H](O)[C@@H]3O)c2n1 | inactive | inactive | inactive | inactive | inactive | inactive |  |
| CS(=O)(=O)c1nc(N)c2nnn([C@H]3O[C@H](CO)[C@@H](O)[C@@H]3O)c2n1 | inactive | inactive | inactive | inactive | inactive | inactive |  |
| NNc1nc(N)c2nnn([C@H]3O[C@H](CO)[C@@H](O)[C@@H]3O)c2n1 | inactive | inactive | inactive | inactive | inactive | inactive |  |

Reference: ChEMBL document CHEMBL3244246, “2-Substituted derivatives of 9-alpha-D-arabinofuranosyladenine and 9-alpha-D-arabinofuranosyl-8-azaadenine” (J Med Chem, 1977)
